Test results taken from ChEMBL document CHEMBL1938336, “Quinolone derivatives containing strained spirocycle as orally active glycogen synthase kinase 3β (GSK-3β) inhibitors for type 2 diabetics” (Bioorg Med Chem, 2012).
Values after ≈ are worked out from the molar mass of the structure shown.

Assays:
Staphylococcus aureus = test: Antibacterial activity against Staphylococcus aureus after 18 hrs by microdilution method; type: organism-based; conditions: in vitro
Escherichia coli = test: Antibacterial activity against Escherichia coli after 18 hrs by microdilution method; type: organism-based
[1] = molecular target: T1, Glycogen synthase kinase-3 beta (Homo sapiens, UniProt P49841); test: Inhibition of GSK3-beta in human HepG2 cells assessed as incorporation of [3H]glucose into glycogen at 30 uM after 3 hrs by liquid scintillation counting relative to CHIR99021; type: cell-based
Summary of the method: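 Hep G2 cells seeded at 1 × 10^5 per well and cultured 3 days, then serum-starved 3 h in low-glucose DMEM. Compound added at varying concentrations with […] D-[2-3H]glucose (0.3% DMSO final) for 3 h at 37 °C. Cells lysed in KOH, glycogen ethanol-precipitated, and [3H] incorporation counted by scintillation. Efficacy is % of reference at 30 µM; n = 3.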
Target sequence in this assay (P49841 whole entry, looked up): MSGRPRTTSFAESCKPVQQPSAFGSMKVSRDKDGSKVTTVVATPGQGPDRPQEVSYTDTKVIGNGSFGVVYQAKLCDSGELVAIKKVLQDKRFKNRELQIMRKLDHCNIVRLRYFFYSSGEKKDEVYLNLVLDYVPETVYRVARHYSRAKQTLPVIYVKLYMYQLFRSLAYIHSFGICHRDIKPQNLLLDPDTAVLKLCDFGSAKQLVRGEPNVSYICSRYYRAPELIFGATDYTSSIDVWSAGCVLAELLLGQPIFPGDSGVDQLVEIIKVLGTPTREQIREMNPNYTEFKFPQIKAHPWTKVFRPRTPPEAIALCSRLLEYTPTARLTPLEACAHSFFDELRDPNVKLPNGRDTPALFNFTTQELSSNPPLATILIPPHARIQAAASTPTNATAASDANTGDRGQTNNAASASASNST

[2] = molecular target: T1, Glycogen synthase kinase-3 beta; test: Inhibition of human recombinant GSK3-beta after 1 hr by KinaseGlo luciferase assay
Target sequence in this assay (P49841 whole entry): as the sequence (P49841 whole entry, looked up) above

[3] = molecular target: T1, Glycogen synthase kinase-3 beta; test: Inhibition of GSK3-beta in human HepG2 cells assessed as incorporation of [3H]glucose into glycogen after 3 hrs by liquid scintillation counting; type: cell-based
Target sequence in this assay (P49841 whole entry): as the sequence (P49841 whole entry, looked up) above

Mus musculus [4] = test: Antidiabetic activity in fasted ICR mouse assessed as inhibition of plasma glucose concentration at 300 mg/kg, po administered 30 mins prior to glucose-challenge by oral glucose tolerance test; type: functional
Summary of the method: (§1)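 7-week-old ICR mice fasted 15–17 h, dosed orally with compound suspended in 0.3% CMC-Na or with vehicle. Glucose 5 g/kg given orally 30 min later. Tail-vein blood sampled before dosing and at 0, 0.5, 1 and 2 h after the glucose load; plasma glucose measured by glucose C II-test. The summed 0.5 + 1 h glucose values are expressed as % decrease versus vehicle.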

[5] = AUC in ICR mouse liver at 300 mg/kg, po; type: ADME, organism-based; design: dose 300 mg/kg, route oral
Summary of the method: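 ICR mice dosed orally at 300 mg/kg. Liver AUC was calculated from the plasma AUC and the liver-to-plasma concentration ratio at 4 h post-dose. Means, n = 5–6.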

[6] = AUC (0 to 25 hrs) in ICR mouse plasma at 300 mg/kg, po; type: ADME, organism-based; design: time < 25 hr, dose 300 mg/kg, route oral
[7] = Ratio of drug uptake in ICR mouse liver to ICR mouse plasma at 300 mg/kg, po at 4 hrs; type: ADME, organism-based; design: dose 300 mg/kg, route oral
Summary of the method: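 Liver and plasma concentrations measured 4 h after an oral 300 mg/kg dose in ICR mice; ratio given as liver/plasma; means, n = 5–6.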

Mus musculus [8] = test: Antidiabetic activity in po dosed fasted ICR mouse assessed as inhibition of plasma glucose concentration administered 30 mins prior to glucose-challenge by oral glucose tolerance test; type: functional, organism-based; summary of the method: as §1
Mus musculus [9] = test: Antidiabetic activity in fasted ICR mouse assessed as inhibition of plasma glucose concentration at 50 mg/kg, po administered 30 mins prior to glucose-challenge by oral glucose tolerance test; type: functional; summary of the method: as §1
Mus musculus [10] = test: Ratio of AUC (0 to 25 hrs) in ICR mouse plasma to AUC in ICR mouse liver at 300 mg/kg, po; type: ADME, organism-based; design: dose 300 mg/kg, route oral; conditions: in vivo
Mus musculus [11] = test: Antidiabetic activity in fasted ICR mouse assessed as inhibition of plasma glucose concentration at 150 mg/kg, po administered 30 mins prior to glucose-challenge by oral glucose tolerance test; type: functional; summary of the method: as §1
Mus musculus [12] = test: Antidiabetic activity in fasted ICR mouse assessed as inhibition of plasma glucose concentration at 100 mg/kg, po administered 30 mins prior to glucose-challenge by oral glucose tolerance test; type: functional; summary of the method: as §1

Structure (SMILES)	MIC (Staphylococcus aureus)	MIC (Escherichia coli)	Efficacy [1]	IC50 [2]	EC50 [3]	AUC [5]	AUC(0-t) at 25 h [6]	Kp at 4 h [7]	Ratio AUC (Mus musculus [10])	inhibition in vivo at 300 mg/kg (Mus musculus [4])	inhibition (Mus musculus [8])	inhibition in vivo at 50 mg/kg (Mus musculus [9])	inhibition in vivo at 150 mg/kg (Mus musculus [11])	inhibition in vivo at 100 mg/kg (Mus musculus [12])
Nc1c(F)c(NCCNc2ccccn2)c2c3c1c(=O)c(C(=O)O)cn3C1(CCCC1)CCO2	> 34 µM	> 34 µM	85%	250 nM	13000 nM	–	–	–	–	–	–	–	–	–
Nc1c(F)c(NCCNc2ccccn2)c2c3c1c(=O)c(C(=O)O)cn3C1(CCCC1)CO2	–	–	–	–	20000 nM	–	–	–	–	–	–	–	–	–
Cc1cnc(-c2cnc(NCCNc3ccc(C#N)cn3)nc2-c2ccc(Cl)cc2Cl)[nH]1 [LADUVIGLUSIB]	–	–	100%	–	–	–	–	–	–	38%	–	–	–	–
Cc1c[nH]c(-c2cnc(NCCNc3ccc(C#N)cn3)nc2-c2ccc(Cl)cc2Cl)n1 [LADUVIGLUSIB]	–	–	–	–	–	820 µM·h	210 µM·h	3.8	–	–	–	–	–	–
CC1CC2(CCC2)n2cc(C(=O)O)c(=O)c3c(N)c(F)c(NCCNc4ccccn4)c(c32)O1 (configuration not stated)	> 34 µM	> 34 µM	94%	250 nM	2100 nM	–	–	–	–	–	–	–	–	–
CC1COc2c(NCCNc3ccccn3)c(F)c(N)c3c(=O)c(C(=O)O)cn(c23)C12CCC2 (configuration not stated)	> 34 µM	> 34 µM	48%	10 nM	1400 nM	217 µM·h	6.8 µM·h	32	–	13%	–	–	–	–

Further lines, with some results ahead:

MIC (Staphylococcus aureus)	MIC (Escherichia coli)	Efficacy [1]	IC50 [2]	EC50 [3]	AUC [5]	AUC(0-t) at 25 h [6]	Kp at 4 h [7]	Ratio AUC (Mus musculus [10])	Structure (SMILES)	inhibition in vivo at 300 mg/kg (Mus musculus [4])	inhibition (Mus musculus [8])	inhibition in vivo at 50 mg/kg (Mus musculus [9])	inhibition in vivo at 150 mg/kg (Mus musculus [11])	inhibition in vivo at 100 mg/kg (Mus musculus [12])
5 µM (≈ 2.2 µg/mL)	9 µM (≈ 3.96 µg/mL)	42%	37 nM	–	–	–	–	–	Nc1c(F)c(NCCNc2ccccn2)c2c3c1c(=O)c(C(=O)O)cn3C1(CCO2)CC1	–	–	–	–	–
> 140 µM	> 140 µM	12%	550 nM	–	–	–	–	–	Nc1c(F)c(NCCNc2ccccn2)c2c3c1c(=O)c(C(=O)O)cn3C1(CCC1)CCN2	–	–	–	–	–
18 µM (≈ 8.16 µg/mL)	> 34 µM	65%	36 nM	3200 nM	760 µM·h	24 µM·h	32	32	Nc1c(F)c(NCCNc2ccccn2)c2c3c1c(=O)c(C(=O)O)cn3C1(CCC1)CCO2	31%	Dose-dependent effect	20%	39%	32%
